Laboratory results from ChEMBL document CHEMBL1152203, “New jasmonate analogues as potential anti-inflammatory agents” (Bioorg Med Chem, 2008).
The source made the active and inactive calls. No cut-off for these calls is given here.

Tests used:
RAW264.7 [1] = assay: Antiinflammatory activity in LPS-stimulated mouse RAW264.7 cells assessed as inhibition of NO production after 24 hrs by Griess reagent method; format: functional, cell-based
Outline: (§1)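 RAW264.7 cells at 1.5 × 10^5 cells/mL, pre-incubated 18 h in 24-well plates, then stimulated with LPS (1 µg/mL) alone or with test samples for 24 h. Samples dissolved in EtOH diluted with DMEM, solvent ≤0.1% final. NO in supernatant by Griess reagent (10 min, room temperature, light protected, absorbance 540 nm); IL-6 and TNF-α by ELISA. Mean ± SD.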

RAW264.7 [2] = assay: Antiinflammatory activity in LPS-stimulated mouse RAW264.7 cells assessed as inhibition of IL6 production at after 24 hrs by ELISA; format: functional, cell-based; outline: as §1
RAW264.7 [3] = assay: Antiinflammatory activity in LPS-stimulated mouse RAW264.7 cells assessed as inhibition of TNFalpha production after 24 hrs by ELISA; format: functional, cell-based; outline: as §1
RAW264.7 [4] = assay: Antiinflammatory activity in LPS-stimulated mouse RAW264.7 cells assessed as inhibition of NO production at 100 uM after 24 hrs by Griess reagent method; format: functional, cell-based
Outline: (§2)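 Conditions used at 50 and 100 µM: RAW264.7 cells (1.5 × 10^5 cells/mL) stimulated with LPS (1 µg/mL) alone or with samples for 24 h. Supernatant NO measured by Griess reagent, absorbance 540 nm; IL-6 and TNF-α by ELISA. Means ± SD of duplicate experiments; blank and LPS-only controls.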

RAW264.7 [5] = assay: Antiinflammatory activity in LPS-stimulated mouse RAW264.7 cells assessed as inhibition of NO production at 50 uM after 24 hrs by Griess reagent method; format: functional, cell-based; outline: as §2
RAW264.7 [6] = assay: Antiinflammatory activity in LPS-stimulated mouse RAW264.7 cells assessed as inhibition of IL6 production at 50 uM after 24 hrs by ELISA; format: functional, cell-based; outline: as §1
RAW264.7 [7] = assay: Antiinflammatory activity in LPS-stimulated mouse RAW264.7 cells assessed as inhibition of TNFalpha production at 50 uM after 24 hrs by ELISA; format: functional, cell-based; outline: as §2
RAW264.7 [8] = assay: Cytotoxicity against LPS-stimulated mouse RAW264.7 cells at 100 uM after 24 hrs by MTT assay; format: cell-based; details: raw264.7, 24 h
Outline: (§3)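 Viability of RAW264.7 cells (1.5 × 10^5 cells/mL) after 24 h exposure to LPS (1 µg/mL) plus test sample, by MTT. MTT added for 4 h, formazan dissolved in DMSO, absorbance 540 nm. Means ± SD of duplicate (50, 100 µM) or triplicate (other concentrations) experiments.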

RAW264.7 [9] = assay: Cytotoxicity against LPS-stimulated mouse RAW264.7 cells at 50 uM after 24 hrs by MTT assay; format: cell-based; details: raw264.7, 24 h; outline: as §3
RAW264.7 [10] = assay: Antiinflammatory activity in LPS-stimulated mouse RAW264.7 cells assessed as inhibition of NO production at 25 uM after 24 hrs by Griess reagent method; format: functional, cell-based
Outline: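 Test samples at 12.5 and 25.0 µM with LPS (1 µg/mL) on RAW264.7 cells (1.5 × 10^5 cells/mL) for 24 h. NO read by Griess method, IL-6 and TNF-α by ELISA. Means ± SD of triplicate experiments.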

RAW264.7 [11] = assay: Antiinflammatory activity in LPS-stimulated mouse RAW264.7 cells assessed as inhibition of NO production at 10 uM after 24 hrs by Griess reagent method; format: functional, cell-based
Outline: (§4)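 Samples and prostaglandin references tested at 10 and 30 µM alongside LPS (1 µg/mL) in RAW264.7 cells (1.5 × 10^5 cells/mL), 24 h; NO by Griess reagent. Triplicate experiments, means ± SD.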

RAW264.7 [12] = assay: Antiinflammatory activity in LPS-stimulated mouse RAW264.7 cells assessed as inhibition of NO production at 30 uM after 24 hrs by Griess reagent method; format: functional, cell-based; outline: as §4
RAW264.7 [13] = assay: Antiinflammatory activity in LPS-stimulated mouse RAW264.7 cells assessed as inhibition of NO production at 12.5 uM after 24 hrs by Griess reagent method; format: functional, cell-based; outline: as §1
RAW264.7 [14] = assay: Antiinflammatory activity in LPS-stimulated mouse RAW264.7 cells assessed as inhibition of IL6 production at 12.5 uM after 24 hrs by ELISA; format: functional, cell-based; outline: as §1
RAW264.7 [15] = assay: Antiinflammatory activity in LPS-stimulated mouse RAW264.7 cells assessed as inhibition of TNFalpha production at 12.5 uM after 24 hrs by ELISA; format: functional, cell-based; outline: as §1
RAW264.7 [16] = assay: Cytotoxicity against LPS-stimulated mouse RAW264.7 cells at 12.5 uM after 24 hrs by MTT assay; format: cell-based; details: raw264.7, 24 h; outline: as §3
RAW264.7 [17] = assay: Cytotoxicity against LPS-stimulated mouse RAW264.7 cells at 25 uM after 24 hrs by MTT assay; format: cell-based; details: raw264.7, 24 h; outline: as §3
RAW264.7 [18] = assay: Antiinflammatory activity in LPS-stimulated mouse RAW264.7 cells assessed as inhibition of NO production at 3.12 uM after 24 hrs by Griess reagent method; format: functional, cell-based
Outline: (§5)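 NO series at 3.12, 6.25 and 12.5 µM: RAW264.7 cells (1.5 × 10^5 cells/mL) co-treated with LPS (1 µg/mL) for 24 h; nitrite by Griess reagent. Means ± SD of triplicate experiments.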

RAW264.7 [19] = assay: Antiinflammatory activity in LPS-stimulated mouse RAW264.7 cells assessed as inhibition of NO production at 6.25 uM after 24 hrs by Griess reagent method; format: functional, cell-based; outline: as §5
RAW264.7 [20] = assay: Cytotoxicity against LPS-stimulated mouse RAW264.7 cells at 3.12 uM after 24 hrs by MTT assay; format: cell-based; details: raw264.7, 24 h; outline: as §3
RAW264.7 [21] = assay: Cytotoxicity against LPS-stimulated mouse RAW264.7 cells at 6.25 uM after 24 hrs by MTT assay; format: cell-based; details: raw264.7, 24 h; outline: as §3
RAW264.7 [22] = assay: Cytotoxicity against LPS-stimulated mouse RAW264.7 cells at 10 uM after 24 hrs by MTT assay; format: cell-based; details: raw264.7, 24 h; outline: as §3

| Structure (SMILES) | Activity (RAW264.7 [1]) | Activity (RAW264.7 [2]) | Activity (RAW264.7 [3]) | Activity (RAW264.7 [10]) | Activity (RAW264.7 [13]) | Activity (RAW264.7 [14]) | Activity (RAW264.7 [15]) | also measured |
| --- | --- | --- | --- | --- | --- | --- | --- | --- |
| CCCCCC1C(=O)C(I)=CC1CC(=O)OC (stereo not given) | Dose-dependent effect | Dose-dependent effect | Dose-dependent effect | – | – | – | – | – |
| CC/C=C\CC1C(=O)C(C(=O)OC)=CC1CC(=O)OC (stereo not given) | – | – | – | – | – | – | – | Activity (RAW264.7 [4]): Active; Activity (RAW264.7 [5]): Active; Activity (RAW264.7 [6]): Active; Activity (RAW264.7 [7]): Active; Activity (RAW264.7 [8]): Toxic; Activity (RAW264.7 [9]): Toxic |
| CCCCCC1C(=O)C(Cl)=CC1CC(=O)OC (stereo not given) | Dose-dependent effect | Dose-dependent effect | Dose-dependent effect | Active | – | – | – | Activity (RAW264.7 [11]): Active; Activity (RAW264.7 [12]): Active |
| CC/C=C\CC1C(=O)C=CC1CC(=O)NCCO (stereo not given) | Dose-dependent effect | Dose-dependent effect | Dose-dependent effect | Active | Active | Active | Active | – |
| CC/C=C\CC1C(=O)C=CC1CC(=O)OC (stereo not given) | Dose-dependent effect | Dose-dependent effect | Dose-dependent effect | Active | Active | Active | Active | Activity (RAW264.7 [4]): Active; Activity (RAW264.7 [5]): Active; Activity (RAW264.7 [6]): Active; Activity (RAW264.7 [7]): Active; Activity (RAW264.7 [8]): Toxic; Activity (RAW264.7 [9]): Toxic |
| CC/C=C\CC1C(=O)C=CC1CC(=O)NC(C)C (stereo not given) | Dose-dependent effect | Dose-dependent effect | Dose-dependent effect | Active | Active | Active | Active | – |
| CCCCCC1C(=O)C=CC1CC(=O)NC(C)C (stereo not given) | Dose-dependent effect | Dose-dependent effect | Dose-dependent effect | Active | Active | Active | Active | – |
| CC/C=C\CC1C(=O)CCC1CC(=O)OC (stereo not given) [METHYL JASMONATE] | – | – | – | – | – | – | – | Activity (RAW264.7 [4]): Active; Activity (RAW264.7 [5]): Active; Activity (RAW264.7 [6]): Active; Activity (RAW264.7 [7]): Active; Activity (RAW264.7 [8]): Toxic; Activity (RAW264.7 [9]): Toxic |
| CCCCCC1C(=O)C(Br)=CC1CC(=O)OC (stereo not given) | Dose-dependent effect | Dose-dependent effect | Dose-dependent effect | – | – | – | – | Activity (RAW264.7 [16]): Toxic; Activity (RAW264.7 [17]): Toxic; Activity (RAW264.7 [18]): Active; Activity (RAW264.7 [19]): Active; Activity (RAW264.7 [20]): Non-toxic; Activity (RAW264.7 [21]): Non-toxic; Activity (RAW264.7 [11]): Active; Activity (RAW264.7 [12]): Active; Activity (RAW264.7 [22]): Toxic |
| CC/C=C\CC1C(=O)C(Cl)=CC1CC(=O)O (stereo not given) | Dose-dependent effect | Dose-dependent effect | Dose-dependent effect | Active | Active | Active | Active | – |
| CC/C=C\CC1C(=O)C(C#N)=CC1CC(=O)OC (stereo not given) | – | – | – | – | – | – | – | Activity (RAW264.7 [4]): Active; Activity (RAW264.7 [5]): Active; Activity (RAW264.7 [6]): Active; Activity (RAW264.7 [7]): Active; Activity (RAW264.7 [8]): Toxic; Activity (RAW264.7 [9]): Toxic |
| CCCCCC1C(=O)C(Cl)=CC1CC(=O)O (stereo not given) | Dose-dependent effect | Dose-dependent effect | Dose-dependent effect | Active | Active | Active | Active | – |
| CC/C=C\CC1C(=O)C(Cl)=CC1CC(=O)OC (stereo not given) | Dose-dependent effect | Dose-dependent effect | Dose-dependent effect | Active | – | – | – | Activity (RAW264.7 [11]): Active; Activity (RAW264.7 [12]): Active |
| CCCCCC1C(=O)C=CC1CC(=O)O (stereo not given) | Dose-dependent effect | Dose-dependent effect | Dose-dependent effect | Active | Active | Active | Active | – |
| CC/C=C\CC1C(=O)C(I)=CC1CC(=O)OC (stereo not given) | Dose-dependent effect | Dose-dependent effect | Dose-dependent effect | – | – | – | – | – |
| CCCCCC1C(=O)C=CC1CC(=O)NCCO (stereo not given) | Dose-dependent effect | Dose-dependent effect | Dose-dependent effect | Active | Active | Active | Active | – |
| CC/C=C\CC1C(=O)C=CC1CC(=O)O (stereo not given) | Dose-dependent effect | Dose-dependent effect | Dose-dependent effect | Active | Active | Active | Active | – |
| CCCCCC1C(=O)C=CC1CC(=O)OC (stereo not given) | Dose-dependent effect | Dose-dependent effect | Dose-dependent effect | – | – | – | – | – |
